# Vif inh: inhibitors of HIV Vif; HEK293T cells, Vif self-association by quenched fluorescence, imaging, 24 h; inhibition, % at 7.49 µM; 340,000 compounds, 0.35% hits; AID 602346; in the data active = inhibition above about 50%, passing the limit was not always enough; inconclusive = no clear call, values can overlap the other calls; inactive = below about 31%
# HIV Env fusion: inhibitors of HIV Env-mediated cell fusion. HeLa-JRFL Env/CEM21 cell fusion, luciferase. inhibition, % at 12.3 µM. 360,000 compounds, 1.1% hits. AID 651610;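 active = mean replicate inhibition score of at least 50 and every replicate individually at or above 50; inconclusive = only one of the two criteria met; inactive = mean below 50 and not all replicates reaching 50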;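 note: 0% = plate neutral controls and 100% = maraviroc near 300 nM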
# S100A4 MyoIIA: inhibitors of human S100A4 binding to myosin IIA peptide | S100A4/TAMRA-MyoIIA peptide fluorescence polarization | inhibition, % at 10.7 µM | 360,000 compounds, 0.14% hits | AID 652163;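 active = mean inhibition of at least 70% across replicates, with every replicate also reaching that level; inconclusive = mean inhibition reaches 70% but some replicates fall short; inactive = mean inhibition below 70%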
# Target sequence (P26447 whole entry, looked up): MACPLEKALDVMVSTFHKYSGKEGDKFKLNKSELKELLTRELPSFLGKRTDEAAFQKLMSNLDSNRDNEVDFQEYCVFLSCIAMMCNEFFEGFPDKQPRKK
#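 Test system: S100A4 monomer protein; Medium: HEPES pH 7.2 with CaCl2, KCl, NaCl, DTT, Triton; Probe or stimulus: TAMRA-labelled myosin IIA heavy-chain peptide probe, 5 nM; Doses: one dose per compound; Times: polarization read 5 min after assay mix addition, stable 5–60 min; Benchmarks: neutral control DMSO, positive control TFP.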
# miR-122 sensor: blocks miR-122 activity in Huh7 sensor cells. Huh7 miR-122 Renilla luciferase sensor, 48 h; neutral wells = 0, positive control = 100. AID 602342. 340,000 compounds, 0.3% hits. activation (reporter increase), % at 12.5 µM;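 active = mean replicate activation score at least 90 and every replicate individually at or above 90; inconclusive = only one of the two criteria met; inactive = neither criterion met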;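 note: higher luciferase means less miR-122 activity so hits act as miR-122 inhibitors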
# Ecoli rRNA inh: inhibitors of bacterial rRNA selective over humanized ribosomes; 350,000 compounds, 1.6% hits; GFP signal change (wild-type ribosome), % (concentration not given with the values); E. coli WT GFP vs humanized-ribosome RFP mutants, fluorescence, 24 h; stronger effect = lower value; DMSO median 0, no signal -100; AID 720706;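 active = significant combined selectivity score with lowered wild-type GFP, culture density cut under 30%, mutant RFP and density less affected; inactive = any of these conditions unmet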
# FN deposition inh: fibronectin deposition inhibition. AH1F fibroblasts, Alexa488-fibronectin deposition fluorescence, overnight. inhibition, % at 12.6 µM. 350,000 compounds, 0.086% hits;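 active = mean inhibition across replicates of 30% or more, regardless of how many single replicates reach that level; inconclusive = mean under 30% yet at least half of replicates reach 30%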;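 note: positive control wells lacked labelled fibronectin entirely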
#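 Assay system: AH1F fibroblast monolayer, labelled fibronectin deposition. Amount: 10000 cells per well. Also added: labelled fibronectin 24 nM. Compound: single-point pinned compound. Incubation: cell attachment 1 h, compound and FN exposure overnight. Detection: fluorescence after three HBSS washes, excitation 485 nm, emission 525 nm. Read-out: inhibition of fibronectin deposition signal.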
# AID977621: wild-type E. coli growth inhibition versus H69 humanized strain – H69 mutant RFP, wild-type GFP, cherry-pick, dose response; shares compounds with Ecoli rRNA inh; fluorescence, 24 h; activity change, negative = inhibition at 50 µM; 1,900 tested, under 10 active;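 active = Wild-type ribosome reporter drop at least double the humanized mutant ribosome reporter drop, growth loss under a set limit; inconclusive = no clear call, values can overlap the other calls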;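 note: wild-type GFP and H69 mutant RFP strains grown together 50/50 in each well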
# AID977628: growth of wild-type and h24-humanized E. coli strains – h24 mutant RFP vs wild-type GFP, cherry-pick, dose response; shares compounds with Ecoli rRNA inh; 1,900 tested, under 10 active; AID 977628; E. coli WT GFP strain growth, fluorescence, 24 h; activity change, negative = inhibition at 50 µM;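 active = compound lowering the normal-ribosome reporter at least twice as much as the humanized-ribosome reporter, growth loss under a set limit; inconclusive = no clear call, values can overlap the other calls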;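 note: wild-type GFP and h24 humanized RFP strains co-cultured 1 to 1 per well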
# Starred values were filed as active, the others as inactive; i = inactive; ? = inconclusive; . = no result shown; [ ] = another dose, or the depositor's remark. Shown are actives, neighbours in structure and some others; about 2.6% of the full set was active somewhere.
SMILES,Vif inh,HIV Env fusion,S100A4 MyoIIA,miR-122 sensor,Ecoli rRNA inh,FN deposition inh,AID977621,AID977628
O=C(c1cccs1)c1c[nH]cc1-c1ccccc1,9,-13,-4,2,-30*,-2,-0.54,-2.7
O=C(N[C@H]1CC[C@@H](CC(=O)N2CCOCC2)O[C@@H]1CO)c1ccc2c(c1)OCO2,.,-19[16.7 µM],3,.,2,1,.,.
CN1CCN(C(=O)c2cc3sc4ccccc4c3s2)CC1,-1,-42,-1,4,-24*,-5,.,?
COc1ccc(N(CC(=O)Nc2cc(C)ccc2C)S(=O)(=O)c2c(C)noc2C)cc1,-8,37,-7,.,-18,10,.,.
C[C@@H]1CN([C@H](C)CO)C(=O)c2cccc(NC(=O)C3CCOCC3)c2O[C@@H]1CN(C)C(=O)Nc1ccc2c(c1)OCO2,.,-30[16.7 µM],3,10[16.7 µM],0,11,.,.
CCCCNC(=O)C[C@@H]1C[C@@]2(C(=O)OC)CCCCC=C2N(Cc2ccccc2)C1=O,.,-15,-2,.,-22*,.,-5.4,.
Cc1ccc(S(=O)(=O)NCC[C@H]2CC[C@H](NS(=O)(=O)c3ccccc3Cl)[C@@H](CO)O2)cc1,.,-2[16.7 µM],7,.,-7,-5,.,.
O=C(NCCc1c[nH]c2ccccc12)c1ccc(F)cc1F,-7,-30,-8,.,2,-2,.,.
O=C(C[C@H]1C=C[C@H](NC(=O)c2ccc3c(c2)OCO3)[C@H](CO)O1)NCc1ccc(F)cc1,.,.,6,.,2,15,.,.
O=C(NCc1ccccc1Cl)c1ccc2c(c1)SC1=NS(=O)(=O)CCN12,5,3,1,.,-20*,0,-13,-9.4
COc1cc(OC)cc(-c2nc3ccccc3c(=O)n2OC(=O)c2ccc(C)c(C)c2)c1,-5,-2,-4,.,-22*,-6,-8.3,-3.7
CC1CCN(S(=O)(=O)c2ccc(NC(=O)N3c4ccccc4Sc4ccccc43)cc2)CC1,.,10,.,0,.,-11,.,.
CC(C)NC(=O)N(C)C[C@@H]1Oc2ncc(C#Cc3ccccc3F)cc2C(=O)N([C@@H](C)CO)C[C@@H]1C,.,15[16.7 µM],3,4[16.7 µM],-2,1,.,.
CCN(CC)S(=O)(=O)c1cccc(NC(=O)CNc2cccc(S(=O)(=O)N3CCCC3)c2)c1,-27,.,0,49,-23*,-1,-24,.
O=C(C1CC1)N1CCCCN2[C@H](CO)[C@H](c3ccc(C#CC4(O)CCCC4)cc3)[C@@H]2C1,.,.,-2,-28[16.7 µM],.,.,.,.
C/C=C/c1ccc([C@@H]2[C@H](CO)N(C(=O)CN(C)C)C23CN(C(=O)C2CCCCC2)C3)cc1,.,-7[16.7 µM],-4,.,3,.,.,.
CCc1nnc(NS(=O)(=O)c2ccc(NC(=O)c3cc(Cl)ccc3[N+](=O)[O-])cc2)s1,18,3,0,1,-21*,-2,-18,.
O=C(N[C@H]1CC[C@@H](CCn2cc(Cc3ccccc3)nn2)O[C@@H]1CO)c1cnccn1,.,4[16.7 µM],0,.,3,.,.,.
COc1ccc(CN2[C@@H](CO)[C@@H]3c4ccccc4N(C(=O)CC(F)(F)F)C[C@@H]32)cc1,.,.,-2,19[16.7 µM],-10,.,.,.
CC(C)NC(=O)N(C)C[C@@H]1Oc2c(NC(=O)C3CC3)cccc2C(=O)N([C@@H](C)CO)C[C@H]1C,.,-4[16.7 µM],-6,5[16.7 µM],3,4,.,.
CC(CCc1ccccc1)NC(=O)CCC1CCCC1 (stereo not given),2,20,-24,-3,-21*,-9,-3.5,-5.7
CC(=O)Nc1ccc(S(=O)(=O)Nc2cccc(-c3nc4cc(C)ccc4o3)c2)cc1,-2,8,-2,39,-18*,1,-3.9,.
C[C@@H]1CN([C@@H](C)CO)C(=O)c2cc(NC(=O)C3CCCCC3)ccc2O[C@H]1CN(C)S(=O)(=O)c1ccc(Cl)cc1,.,-25[16.7 µM],-13,-4[16.7 µM],0,.,.,.
CS(=O)(=O)N1CC2CCCN2c2ccc(C(F)(F)F)cc21 (stereo not given),2,2,-1,0,-33*,3,-1.4,-2.8
Cc1ccc(C(=O)NCC#N)cc1,6,-11,-1,.,2,11,.,.
SMILES,Vif inh,HIV Env fusion,S100A4 MyoIIA,miR-122 sensor,Ecoli rRNA inh,FN deposition inh,AID977621,AID977628
C#CCOc1nc(Nc2cccc([N+](=O)[O-])c2)nc(OCC#C)n1,.,4,6,0,-18*,.,-11,-2.5
COc1ccc(C#Cc2ccc([C@@H]3[C@@H](CO)N4CCCCN(C(=O)Nc5ccccc5F)C[C@H]34)cc2)cc1,.,.,8,-7[16.7 µM],-35*,.,-5,?
Cc1noc(C)c1S(=O)(=O)Nc1ccc2c(c1)C(=O)N([C@@H](C)CO)C[C@@H](C)[C@@H](CN(C)Cc1ccncc1)OCCCC[C@@H](C)O2,.,12[16.7 µM],-3,5[16.7 µM],1,.,.,.
CN1CCN(c2ccc(NC(=O)c3ccc([N+](=O)[O-])o3)cc2Cl)CC1,16,i,2,.,-36,8,.,.
CC(=O)c1ccc(NS(=O)(=O)c2cc3c(cc2C)N(C)CCO3)cc1,-1,-1,-4,71,2,2,.,.
Cc1c(C(=O)N2CCN(CCc3ccccn3)CC2)oc2ccc(F)cc12,-7,-1,-5,-9,-4,6,.,.
CSc1nc2ccc(NC(=O)c3c(-c4ccccc4)noc3C)cc2s1,-14,-4,-4,.,-21*,0,-21,.
O=S1(=O)N[C@H](Cc2ccccc2)COc2cccc(N3CCC[C@H]3CO)c21,.,18,0,.,-22*,-10,-9.2,.
COc1ccc2c3c(n(C)c2c1)[C@H](CO)N(C(=O)c1ccccc1)CC31CCN(C(C)=O)CC1,.,11[16.7 µM],4,.,0,.,.,.
O=C(c1ccccc1)C1CN(Cc2ccccc2)CCC1(O)c1ccccc1 (stereo not given),0,-22,-5,-5,-18*,-4,-0.75,.
O=S(=O)(Nc1cccc(F)c1)c1cccc2nsnc12,-7,4,-1,4,-1,-3,.,.
C[C@@H]1CN([C@@H](C)CO)C(=O)c2cccc(NC(=O)Nc3ccc(F)cc3)c2O[C@@H]1CN(C)C(=O)NC1CCCCC1,.,-33[16.7 µM],.,1[16.7 µM],-3,.,.,.
c1ccc(Cc2nc3ccccc3s2)cc1,-9,-10,20,9,-18*,-12,.,-12
COc1ccccc1-c1cnc2c(c1)C(=O)N([C@H](C)CO)C[C@@H](C)[C@@H](CN(C)C(=O)c1cccnc1)O2,.,-26[16.7 µM],-2,-3[16.7 µM],0,.,.,.

# Screening results: PubChem BioAssay, Broad Institute
